NLRP3 yeast inh – NALP3 inhibition in yeast; Yeast reconstituted NLRP3/ASC/caspase-1, beta-gal luminescence, 24 h; inhibition, % at 10 µM; 0.39% of 330,000 active; AID 2825;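 active = inhibition of 50% or more; inactive = inhibition below 50%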
NALP1 yeast inh – NALP1 inhibition; S. cerevisiae NALP1/ASC/caspase-1 growth, X-gal OD620, 72 h; inhibition, % at 10 µM; 0.61% of 280,000 active; AID 2071; in the data active = inhibition mostly above about 24%, no sharp cut-off; inactive = mostly below about 32%
Lmaj promast – Leishmania major promastigote growth inhibition | 9% of 200,000 active | inhibition, % at 10 µM | Leishmania major promastigotes, resazurin fluorescence viability | AID 1063;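 also: promastigotes grown with compound for 44 hours at 28 °C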
Calb FLC – C. albicans growth modulation with fluconazole. C. albicans CaCi-2 + fluconazole, Alamar Blue growth, 48 h. growth inhibition, % (concentration not given with the values). 0.57% of 300,000 active. AID 1979;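 active = growth inhibition above about 58% in most replicates, limit read from the data, passing the limit was not always enough; inconclusive = exactly half the replicates above a set limit; inactive = most replicates below a set limit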;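 also: all wells also contain fluconazole at 8 µg/ml as a sub-toxic cotreatment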
T cruzi inh – T. cruzi replication inhibition. T. cruzi beta-gal in NIH3T3, luminescence, 90 h. inhibition, % (concentration not given with the values). 1.4% of 300,000 active. AID 1885;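 active = mean inhibition across valid replicates above about 55%, limit read from the data; inconclusive = mean below that limit but half or more replicates reach it; inactive = mean below it, under half of replicates reach it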;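 also: signal also drops with host cell toxicity which is not excluded here; higher percent means less beta-gal luminescence so fewer parasites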
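Assay system: NIH/3T3 host cells with β-galactosidase reporter T. cruzi; input: 5,000 host fibroblasts per well; compound: single 50 nL compound addition per well in DMSO; timing: ≥90 h infection period, 3 h prior cell attachment; measured by: GalScreen β-gal luminescence, detergent lysis, 60 min; evaluation: percent inhibition of parasite-derived β-gal signal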
PolyA inh – yeast polyadenylation inhibition; 0.02% of 300,000 active; S. cerevisiae SKY197-pL101 polyadenylation reporter, beta-gal luminescence; efflux-impaired pdr1/pdr3 knockout yeast; score 100 = 6 SD above DMSO; activity score, % at 12 µM;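 active = lowest replicate activity score at least 50, where 100 means six control SD above control mean; inconclusive = lowest score under 50 but half or more replicates reach 50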;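 also: yeast exposed to compound for 9 h at 30 °C; higher score means more reporter readthrough which indicates perturbed polyadenylation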
NALP3 yeast conf – confirmation of NALP3 inhibitors in yeast; shares compounds with NLRP3 yeast inh; yeast expressing human NALP3, luminescence; inhibition, % at 10 µM; 81% of 1,300 active; AID 435006; in the data active = inhibition above about 48%
Casp1-ASC yeast – active in yeast caspase-1-ASC counter-screen for NALP3 inhibitors. yeast expressing Caspase-1-ASC, luminescence counter screen. shares compounds with NLRP3 yeast inh. AID 488784. inhibition, % at 10 µM. 66% of 1,000 active
NALP3 yeast rt – confirmation retest of NALP3 inhibitors in yeast. yeast expressing human NALP3, luminescence read-out. inhibition, % at 10 µM. shares compounds with NLRP3 yeast inh. AID 488794. 53% of 1,000 active
Large screens that a line does not name were inactive (follow-up assays come after a bar, where shown). Shown is part of a subset that was picked to be rich in hits. Rule as the data show it, unless noted: active = inhibition above about 50%; inactive = the rest.

COc1c(OC(C)=O)c(=O)n2c3ccccc3c3ccnc1c32	NLRP3 yeast inh 71 (no result: NALP1 yeast inh, Lmaj promast) | NALP3 yeast conf 75 | Casp1-ASC yeast inactive | NALP3 yeast rt 64
CC(C)N1CCC(N2CCN(Cc3cc4c(cc3Cl)OCO4)CC2CCO)CC1 (stereo unspecified)	none
COc1ccccc1NC(=O)CS(=O)(=O)c1cn(CC(=O)N2CCOCC2)c2ccccc12	none
COC(=O)c1ccccc1NC(=O)C1CCCN(S(=O)(=O)c2ccc(OC)cc2)C1 (stereo unspecified)	NLRP3 yeast inh 64 | NALP3 yeast conf 77 | Casp1-ASC yeast 63 | NALP3 yeast rt 60
CCn1c(/C=C2\C(=O)N(C(C)C)c3ccccc32)nc2ccccc2c1=O	none (no result: Lmaj promast)
Cc1noc(C)c1C(=O)Nc1nc2ccccc2s1	NLRP3 yeast inh 50 (no result: NALP1 yeast inh, Lmaj promast, Calb FLC, T cruzi inh, PolyA inh) | NALP3 yeast conf 49 | Casp1-ASC yeast inactive | NALP3 yeast rt inactive
Cc1cc(CN2CCCC(CNC(=O)c3ccc(F)cc3)C2)cc(C)c1O (stereo unspecified)	none
Cc1ccc(C(=O)NCCOc2ccc(Cl)cc2)cc1	none (no result: Lmaj promast)
Oc1cccc2c(NC(=S)Nc3ccc(SC(F)F)cc3)cccc12	none
CCOC(=O)[C@H]1[C@H]2COc3ccc(Cl)cc3[C@@H]2N2C(=O)c3cc(F)c(F)cc3NC(=O)[C@@]12C	none (no result: NALP1 yeast inh, Lmaj promast, Calb FLC, T cruzi inh, PolyA inh)
CCOc1ccc(C(=O)Nc2cc(-c3nc4ccccc4[nH]3)ccc2Cl)cc1[N+](=O)[O-]	NLRP3 yeast inh 77.9, NALP1 yeast inh 55.6, Lmaj promast 95.6 | NALP3 yeast conf inactive
COC(=O)C1(CC2CC(c3ccncc3)=NO2)CCN(C(=O)OC(C)(C)C)CC1 (stereo unspecified)	none (no result: NALP1 yeast inh, Lmaj promast)
O=C(CCCCl)Oc1ccc2cc(-c3ccc4ccccc4n3)c(=O)oc2c1	none
COc1ccc2c(c1O)-c1ccccc1CCN(C)C2	none
CCOC(=O)C/C(C)=N\Nc1nc(-c2ccccc2)cs1	none
O=C(C1CCN(S(=O)(=O)c2cccc3cccnc23)CC1)N1CCn2c1nc1ccccc12	NLRP3 yeast inh 80 | NALP3 yeast conf 90 | Casp1-ASC yeast 85 | NALP3 yeast rt 87
CC(/C=N/NC(=O)c1cccs1)=C\c1ccccc1	NLRP3 yeast inh 54 | NALP3 yeast conf 69 | Casp1-ASC yeast 63 | NALP3 yeast rt 53
COc1ccc(NC(NC(=O)c2ccc(OC)cc2)C(Cl)(Cl)Cl)cc1 (stereo unspecified)	none
COc1cccc(NC(=O)CN2CCN(c3ccc(F)cc3)CC2)c1	none
O=C1c2ccsc2SCCN1Cc1ccc(F)cc1	NLRP3 yeast inh 65 (no result: Lmaj promast) | NALP3 yeast conf 72 | Casp1-ASC yeast 63 | NALP3 yeast rt inactive
CCOc1ccccc1C(=O)Nc1cc(Cl)ccc1O	NLRP3 yeast inh 52, Lmaj promast 79 | NALP3 yeast conf 72 | Casp1-ASC yeast 66 | NALP3 yeast rt 53
Fc1ccc2c(c1)C1OCCCC1C(c1ccccc1)N2 (stereo unspecified)	NLRP3 yeast inh 62 (no result: Lmaj promast) | NALP3 yeast conf inactive
c1ccc(-n2ncc3c(N4CCCCC4)ncnc32)cc1	NLRP3 yeast inh 60 | NALP3 yeast conf 61 | Casp1-ASC yeast 69 | NALP3 yeast rt 61
Cc1nc2c3ccccc3nc(NNC(=O)CCC(=O)NCCN3CCN(c4ccccc4F)CC3)n2n1	NLRP3 yeast inh 52 (no result: Lmaj promast) | NALP3 yeast conf 76 | Casp1-ASC yeast 54 | NALP3 yeast rt 71
Cc1ccc2c(c1)sc(=NC(=O)c1cccs1)n2C	NLRP3 yeast inh 58.1 | NALP3 yeast conf inactive | Casp1-ASC yeast inactive | NALP3 yeast rt inactive
CC(C)(C)n1cnc2cc(NC(=O)c3cccs3)ccc21	NLRP3 yeast inh 57 | NALP3 yeast conf 74 | Casp1-ASC yeast 60 | NALP3 yeast rt inactive
C[C@@]12C(=O)Nc3ccc(Cl)cc3C(=O)N1[C@H]1c3ccccc3OC[C@@H]1[C@@H]2c1ccccc1	NLRP3 yeast inh 79 (no result: NALP1 yeast inh, Lmaj promast, Calb FLC, T cruzi inh, PolyA inh) | NALP3 yeast conf 91 | Casp1-ASC yeast 70 | NALP3 yeast rt 66
Cc1ccc(C2C(C#N)=C(N)Oc3cc(N)ccc32)cc1 (stereo unspecified)	none (no result: Lmaj promast)
Cc1nc(SCc2ccc(OCCC(C)C)cc2)n[nH]1	NLRP3 yeast inh 76 | NALP3 yeast conf 84 | Casp1-ASC yeast 93 | NALP3 yeast rt 89
CC(=O)N1N=C(c2cccc([N+](=O)[O-])c2)OC1(C)c1cccs1 (stereo unspecified)	none (no result: Lmaj promast)
CC1CC(CC(=O)NNc2nc(-c3ccccc3)cs2)C(=O)O1 (stereo unspecified)	none
Cc1cc(S(=O)(=O)N2CCCCCC2)c(Cl)cc1Cl	NLRP3 yeast inh 61.4 | NALP3 yeast conf 64.3 | Casp1-ASC yeast 70.5 | NALP3 yeast rt inactive

Source: PubChem BioAssay
